From ChEMBL document CHEMBL1157000, “Aminofurazans as potent inhibitors of AKT kinase” (Bioorg Med Chem Lett, 2009)

What was measured:
[1] = biological target: RAC-alpha serine/threonine-protein kinase (Homo sapiens, UniProt P31749); test: Inhibition of AKT
BT-474 = test: Antiproliferative activity against human BT474 cells; assay type: functional, cell-based
Procedure, shortened: (§1)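 Cell proliferation inhibition in tumour lines (BT474, LNCaP) and non-tumour HFF cells; values are the mean of at least two experiments.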

LNCaP = test: Antiproliferative activity against human LNCAP cells; assay type: functional, cell-based; procedure, shortened: as §1
HFF = test: Antiproliferative activity against human HFF cells; assay type: functional, cell-based; procedure, shortened: as §1
[2] = biological target: RAC-gamma serine/threonine-protein kinase (Homo sapiens, UniProt Q9Y243); test: Inhibition of AKT3
Mus musculus = test: Inhibition of GSK3B phosphorylation in human BT474 cells xenografted in ip dosed mouse; assay type: functional, organism-based; conditions: BT-474
Procedure, shortened: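 Mice bearing BT474 xenografts were dosed ip at […], 12.5 or 25 mg/kg, with a vehicle control group. GSK3b phosphorylation in the tumours was the read-out.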

Chain of RAC-gamma serine/threonine-protein kinase (Q9Y243 whole entry): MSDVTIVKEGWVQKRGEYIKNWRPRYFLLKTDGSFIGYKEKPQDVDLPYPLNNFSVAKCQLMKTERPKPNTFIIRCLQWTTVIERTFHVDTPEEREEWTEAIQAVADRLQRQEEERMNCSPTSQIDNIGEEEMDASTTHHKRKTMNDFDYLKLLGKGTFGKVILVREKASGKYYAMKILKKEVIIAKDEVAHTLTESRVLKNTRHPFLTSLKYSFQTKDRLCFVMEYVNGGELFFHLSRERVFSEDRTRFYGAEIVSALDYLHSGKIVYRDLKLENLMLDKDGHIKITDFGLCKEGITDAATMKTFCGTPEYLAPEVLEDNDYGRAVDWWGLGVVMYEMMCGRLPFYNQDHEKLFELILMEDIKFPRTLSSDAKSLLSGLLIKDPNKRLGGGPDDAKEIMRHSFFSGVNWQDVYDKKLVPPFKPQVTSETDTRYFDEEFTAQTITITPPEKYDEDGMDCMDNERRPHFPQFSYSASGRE
Chain of RAC-alpha serine/threonine-protein kinase (P31749 whole entry): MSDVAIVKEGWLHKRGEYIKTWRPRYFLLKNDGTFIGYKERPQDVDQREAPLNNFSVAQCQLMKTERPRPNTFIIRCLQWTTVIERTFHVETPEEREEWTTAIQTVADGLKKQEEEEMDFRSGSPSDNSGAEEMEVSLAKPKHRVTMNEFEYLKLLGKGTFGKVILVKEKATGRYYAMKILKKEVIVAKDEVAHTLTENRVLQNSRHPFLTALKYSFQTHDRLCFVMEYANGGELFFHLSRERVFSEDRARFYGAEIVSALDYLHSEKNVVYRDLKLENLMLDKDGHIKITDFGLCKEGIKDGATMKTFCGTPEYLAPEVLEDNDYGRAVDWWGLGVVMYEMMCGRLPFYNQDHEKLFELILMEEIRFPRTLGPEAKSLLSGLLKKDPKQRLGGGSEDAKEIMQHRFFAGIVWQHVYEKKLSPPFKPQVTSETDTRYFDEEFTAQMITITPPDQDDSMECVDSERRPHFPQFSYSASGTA

**Q.** With `CCn1c(-c2nonc2N)nc2c(C#CC(C)(C)O)nc(OCCCN)cc21` as the molecule, how does the IC50 [1] read?
**A.** The IC50 was 16 nM.

**Q.** And the Ki [1]?
**A.** The Ki was 115 nM.

**Q.** And the IC50 (BT-474)?
**A.** Its IC50 is 7120 nM.

**Q.** And the IC50 (LNCaP)?
**A.** The IC50 was 3180 nM.

**Q.** And the IC50 (HFF)?
**A.** Its IC50 is 30000 nM.

**Q.** Which results are given for `CCn1c(-c2nonc2N)nc2c(C#CC(C)(C)O)nc(O[C@@H](CCN)c3ccccc3)cc21`?
**A.** IC50 [1]: 2 nM; Ki [1]: 0.2 nM; IC50 (BT-474): 1 nM; IC50 (LNCaP): 5 nM; IC50 (HFF): 11000 nM

**Q.** What does the source list for `CCn1c(-c2nonc2N)nc2c(C#CC(C)(C)O)nc(CN3CCCC3)cc21` [GSK-1000163A]?
**A.** IC50 [1]: 6 nM; IC50 [2]: 22 nM; IC50 (BT-474): 1250 nM; IC50 (LNCaP): 313 nM; IC50 (HFF): 30000 nM

**Q.** With `CCn1c(-c2nonc2N)nc2c(C#CC(C)(C)O)nc(O[C@H](CCN)c3ccccc3)cc21` as the molecule, how does the IC50 [1] read?
**A.** Its IC50 is 4 nM.

**Q.** And the Ki [1]?
**A.** The Ki was 1.9 nM.

**Q.** What about the IC50 [2] of the same molecule?
**A.** The IC50 was 65 nM.

**Q.** And the IC50 (BT-474)?
**A.** The IC50 was 224 nM.

**Q.** What about the IC50 (LNCaP) of the same molecule?
**A.** Its IC50 is 85 nM.

**Q.** And the IC50 (HFF)?
**A.** The IC50 was 29000 nM.

**Q.** Which results are given for `CCn1c(-c2nonc2N)nc2c(C#CC(C)(C)O)nc(OC[C@@H](C)N)cc21`?
**A.** IC50 [1]: 8 nM; IC50 (BT-474): 860 nM; IC50 (LNCaP): 220 nM; IC50 (HFF): 17000 nM

**Q.** For `CCn1c(-c2nonc2N)nc2c(C#CC(C)(C)O)nc(OC[C@@H](N)c3ccccc3)cc21` [GSK-938890A], which IC50 [1] is on record?
**A.** Its IC50 is 5 nM.

**Q.** And the IC50 [2]?
**A.** The IC50 was 49 nM.

**Q.** And the IC50 (BT-474)?
**A.** Its IC50 is 3440 nM.

**Q.** What about the IC50 (LNCaP) of the same molecule?
**A.** The IC50 was 176 nM.

**Q.** And the IC50 (HFF)?
**A.** The IC50 was 20000 nM.

**Q.** How did the IC50 [1] turn out when `CCn1c(-c2nonc2N)nc2c(C#CC(C)(C)O)nc(O[C@H](CN)c3ccccc3)cc21` was run?
**A.** The IC50 was 3 nM.

**Q.** And the Ki [1]?
**A.** Its Ki is 3 nM.

**Q.** What about the IC50 (BT-474) of the same molecule?
**A.** Its IC50 is 124 nM.

**Q.** And the IC50 (LNCaP)?
**A.** Its IC50 is 68 nM.

**Q.** What about the IC50 (HFF) of the same molecule?
**A.** Its IC50 is 20000 nM.

**Q.** With `CCn1c(-c2nonc2N)nc2c(C#CC(C)(C)O)ncc(OC[C@H]3CCCNC3)c21` [GSK-690693] as the molecule, how does the IC50 (BT-474) read?
**A.** Its IC50 is 69 nM.

**Q.** What about the IC50 (LNCaP) of the same molecule?
**A.** Its IC50 is 21 nM.

**Q.** What about the IC50 (HFF) of the same molecule?
**A.** Its IC50 is > 23000 nM.

**Q.** With `CCn1c(-c2nonc2N)nc2c(C#CC(C)(C)O)nc(OC[C@H](C)N)cc21` as the molecule, how does the IC50 [1] read?
**A.** The IC50 was 13 nM.

**Q.** And the IC50 (BT-474)?
**A.** Its IC50 is 4860 nM.

**Q.** What about the IC50 (LNCaP) of the same molecule?
**A.** Its IC50 is 560 nM.

**Q.** And the IC50 (HFF)?
**A.** The IC50 was 28000 nM.

**Q.** Which IC50 [1] does the source give for `CCn1c(-c2nonc2N)nc2c(C#CC(C)(C)O)nc(CCCN)cc21` here?
**A.** Its IC50 is 3 nM.

**Q.** And the IC50 [2]?
**A.** Its IC50 is 30 nM.

**Q.** And the IC50 (BT-474)?
**A.** Its IC50 is 3520 nM.

**Q.** And the IC50 (LNCaP)?
**A.** Its IC50 is 4720 nM.

**Q.** What about the IC50 (HFF) of the same molecule?
**A.** The IC50 was 23000 nM.

**Q.** How did the IC50 [1] turn out when `CCn1c(-c2nonc2N)nc2c(C#CC(C)(C)O)nc(CCN)cc21` was run?
**A.** The IC50 was 4 nM.

**Q.** What about the IC50 (BT-474) of the same molecule?
**A.** Its IC50 is 1090 nM.

**Q.** And the IC50 (LNCaP)?
**A.** Its IC50 is 2020 nM.

**Q.** And the IC50 (HFF)?
**A.** Its IC50 is 24000 nM.

**Q.** What does the source list for `CCn1c(-c2nonc2N)nc2c(C#CC(C)(C)O)nc(OCCNC)cc21`?
**A.** IC50 [1]: 12 nM; IC50 (BT-474): 3190 nM; IC50 (LNCaP): 896 nM; IC50 (HFF): 17000 nM

**Q.** Which IC50 [1] does the source give for `CCn1c(-c2nonc2N)nc2c(C#CC(C)(C)O)nc(O[C@@H](CN)c3ccccc3)cc21` here?
**A.** Its IC50 is 1 nM.

**Q.** What about the Ki [1] of the same molecule?
**A.** The Ki was 0.4 nM.

**Q.** What about the IC50 [2] of the same molecule?
**A.** Its IC50 is 1 nM.

**Q.** What about the IC50 (BT-474) of the same molecule?
**A.** Its IC50 is 35 nM.

**Q.** And the IC50 (LNCaP)?
**A.** The IC50 was 27 nM.

**Q.** What about the IC50 (HFF) of the same molecule?
**A.** The IC50 was 519 nM.

**Q.** And the inhibition (Mus musculus)?
**A.** Its inhibition is “Dose-dependent effect”.

**Q.** Which IC50 [1] does the source give for `CCn1c(-c2nonc2N)nc2c(C#CC(C)(C)O)nc(OCCN)cc21` here?
**A.** Its IC50 is 5 nM.

**Q.** And the Ki [1]?
**A.** Its Ki is 6 nM.

**Q.** And the IC50 [2]?
**A.** The IC50 was 43 nM.

**Q.** And the IC50 (BT-474)?
**A.** The IC50 was 1080 nM.

**Q.** And the IC50 (LNCaP)?
**A.** Its IC50 is 497 nM.

**Q.** And the IC50 (HFF)?
**A.** The IC50 was 5000 nM.

**Q.** How did the IC50 [1] turn out when `CCn1c(-c2nonc2N)nc2c(C#CC(C)(C)O)nc(OC[C@H](N)c3ccccc3)cc21` [GSK-943949A] was run?
**A.** Its IC50 is 3 nM.

**Q.** And the IC50 [2]?
**A.** The IC50 was 17 nM.

**Q.** And the IC50 (BT-474)?
**A.** The IC50 was 2100 nM.

**Q.** And the IC50 (LNCaP)?
**A.** Its IC50 is 124 nM.

**Q.** And the IC50 (HFF)?
**A.** Its IC50 is 5000 nM.

**Q.** How did the IC50 [1] turn out when `CCn1c(-c2nonc2N)nc2c(C#CC(C)(C)O)nc(OCCCCN)cc21` was run?
**A.** Its IC50 is 63 nM.

**Q.** What about the IC50 (BT-474) of the same molecule?
**A.** The IC50 was 20000 nM.

**Q.** And the IC50 (LNCaP)?
**A.** The IC50 was 6160 nM.

**Q.** What about the IC50 (HFF) of the same molecule?
**A.** Its IC50 is 30000 nM.

**Q.** With `CCn1c(-c2nonc2N)nc2c(C#CC(C)(C)O)nc(CN)cc21` as the molecule, how does the IC50 [1] read?
**A.** The IC50 was 6 nM.

**Q.** What about the IC50 (BT-474) of the same molecule?
**A.** Its IC50 is 806 nM.

**Q.** And the IC50 (LNCaP)?
**A.** Its IC50 is 296 nM.

**Q.** And the IC50 (HFF)?
**A.** Its IC50 is 24000 nM.

**Q.** How did the IC50 [1] turn out when `CCn1c(-c2nonc2N)nc2c(C#CC(C)(C)O)nc(CN(C)C)cc21` was run?
**A.** The IC50 was 2 nM.

**Q.** What about the IC50 (BT-474) of the same molecule?
**A.** The IC50 was 357 nM.

**Q.** What about the IC50 (LNCaP) of the same molecule?
**A.** The IC50 was 114 nM.

**Q.** What about the IC50 (HFF) of the same molecule?
**A.** Its IC50 is 30000 nM.

**Q.** For `CCn1c(-c2nonc2N)nc2c(C#CC(C)(C)O)nc(OC[C@H](N)Cc3ccccc3)cc21`, which IC50 [1] is on record?
**A.** Its IC50 is 0.6 nM.

**Q.** And the Ki [1]?
**A.** The Ki was 0.2 nM.

**Q.** And the IC50 [2]?
**A.** The IC50 was 3 nM.

**Q.** What about the IC50 (BT-474) of the same molecule?
**A.** Its IC50 is 742 nM.

**Q.** And the IC50 (LNCaP)?
**A.** Its IC50 is 20 nM.

**Q.** And the IC50 (HFF)?
**A.** Its IC50 is 8000 nM.

**Q.** For `CCn1c(-c2nonc2N)nc2c(C#CC(C)(C)O)nc(OC[C@@H](N)Cc3ccccc3)cc21`, which IC50 [1] is on record?
**A.** Its IC50 is 3 nM.

**Q.** What about the IC50 (BT-474) of the same molecule?
**A.** The IC50 was 1500 nM.

**Q.** What about the IC50 (LNCaP) of the same molecule?
**A.** The IC50 was 101 nM.

**Q.** What about the IC50 (HFF) of the same molecule?
**A.** The IC50 was 7000 nM.

**Q.** With `CCn1c(-c2nonc2N)nc2c(C#CC(C)(C)O)nc(CNC)cc21` as the molecule, how does the IC50 [1] read?
**A.** The IC50 was 3 nM.

**Q.** And the IC50 (BT-474)?
**A.** The IC50 was 439 nM.

**Q.** What about the IC50 (LNCaP) of the same molecule?
**A.** The IC50 was 201 nM.

**Q.** And the IC50 (HFF)?
**A.** Its IC50 is 5900 nM.
